The list is not random: actives were taken first. Their share in the collection is about 1.3%.
NR2E3 ag-1 – NR2E3 (human) agonism | Q9Y5X4 | GST-NR2E3/biotin-RetCOR TR-FRET, 1536-well | inhibition of corepressor binding, % at 4.78 µM | 320,000 compounds, 0.12% hits;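 active = percent inhibition above the cutoff of mean plus 3 SD of all tested compounds, set per screening campaign, cut at about 20% in these data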;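 also: 0% = DMSO wells and 100% = biotin wells as full block of FRET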
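Test system: GST-NR2E3 and biotin-RetCOR proteins | Quantity: 1.35 nM GST-tagged NR2E3 final | Medium: Tris pH 7.5 | Also added: 7 nM biotin-RetCOR | Dosing: Compound at 4.8 µM, single dose | Timing: 5 h at 4 °C | Detection: Time-resolved FRET | Read-out basis: Percent inhibition | Benchmarks: Biotin wells as high control, 0.6% DMSO wells as low control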
Furin inh – inhibitors of human furin; P09958; purified furin, fluorogenic substrate cleavage; inhibition, % at 20 µM or 30 µM; 220,000 compounds, 0.061% hits; in the data active = inhibition above about 25%
JMJD2C inh – inhibitors of human GASC-1 (JMJD2C) demethylase | Q9H3R0 | GST-JMJD2C(1-420) H3K9me3 demethylation, DELFIA europium | inhibition, % at 2.35 µM | 330,000 compounds, 0.069% hits | AID 2099;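 active = more than half of a compound's replicate wells show inhibition beyond 50%, single wells judged on their own value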;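 also: signal counts dimethyl H3K9 product captured on neutravidin plate; 0% = median of DMSO wells and 100% = 0.3 times that DMSO median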
Target sequence (Q9H3R0 1-420 limits assumed): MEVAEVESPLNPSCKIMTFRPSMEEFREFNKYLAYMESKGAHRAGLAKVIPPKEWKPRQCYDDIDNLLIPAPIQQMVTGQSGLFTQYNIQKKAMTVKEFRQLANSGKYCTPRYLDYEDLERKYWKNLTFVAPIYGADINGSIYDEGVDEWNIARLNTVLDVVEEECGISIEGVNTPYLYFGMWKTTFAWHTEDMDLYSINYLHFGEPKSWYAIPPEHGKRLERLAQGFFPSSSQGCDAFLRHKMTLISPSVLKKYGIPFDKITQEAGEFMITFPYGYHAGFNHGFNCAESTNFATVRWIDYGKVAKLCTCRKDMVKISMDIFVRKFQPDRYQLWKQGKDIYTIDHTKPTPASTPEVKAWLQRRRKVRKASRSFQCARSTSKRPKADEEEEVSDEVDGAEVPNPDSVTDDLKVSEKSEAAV
PGE2 EP2 inh – inhibitors of human EP2 prostaglandin E2 receptor; C6 glioma cells expressing human EP2, cAMP TR-FRET; cells stimulated with saturating PGE2; P43116; 260,000 compounds, 0.52% hits; inhibition, % at 25 µM; AID 1422;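 active = percent inhibition above 40 after rounding to a whole number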;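 also: rat C6 glioma host cells with rolipram phosphodiesterase inhibitor present; the protocol text gives 20 µM as final concentration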
EP2 mod – EP2 receptor (human) modulation; P43116; EP2-expressing cells, cAMP HTRF FRET, PGE2 co-stimulation; induction, % at 25 µM; 260,000 compounds, 0.83% hits; AID 940;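 active = compounds whose cAMP rise, as percent of the full-agonist control response, exceeds 60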;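 also: rat C6 glioma line stably carrying human EP2 under a CMV promoter; the protocol text gives 20 µM as final concentration; 100% = response of wells given 1 µM PGE2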
NR2E3 ag-2 – agonists of human NR2E3 nuclear receptor | Q9Y5X4 | CHO-S Gal4-NCOR/VP16-NR2E3 two-hybrid, luciferase | inhibition of corepressor binding, % at 3.98 µM | 360,000 compounds, 0.35% hits | AID 602229;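 active = inhibition above the mean of all tested compounds plus 3 SD, cut at about 70% in these data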;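 also: 0% = DMSO with NR2E3 transfected cells and 100% = cells lacking NR2E3 construct; higher means lower luciferase signal from less NR2E3 corepressor binding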
Numbers without * were called inactive.

Screening CN(C)CCN(C(=O)/C=C/c1cccs1)c1nc2ccc(F)cc2s1 returned NR2E3 ag-1 0, Furin inh 1, JMJD2C inh 50*, PGE2 EP2 inh 4, EP2 mod 21 and NR2E3 ag-2 8.
Screening Cc1ccc(N(Cc2ccc([N+](=O)[O-])cc2)C(=O)c2ccco2)cc1C returned NR2E3 ag-1 -4, Furin inh -9, JMJD2C inh 15, PGE2 EP2 inh 5, EP2 mod 63* and NR2E3 ag-2 -27.
For COc1ccc(-n2nnnc2SCC(=O)Nc2cccc(C)c2)cc1OC the results were PGE2 EP2 inh 16 and EP2 mod 3.
`CN1CCN(c2nc3ccccn3c(=O)c2/C=C(\C#N)S(=O)(=O)c2ccc(Cl)cc2)CC1` gave NR2E3 ag-1 -2, Furin inh 1, JMJD2C inh 90*, PGE2 EP2 inh 9, EP2 mod -27 and NR2E3 ag-2 5.
For Cc1cc(C)c2c(=O)n(CC(=O)NC3CCCC3)sc2n1 the results were NR2E3 ag-1 1, Furin inh -2, JMJD2C inh 3, PGE2 EP2 inh 118*, EP2 mod -51 and NR2E3 ag-2 -18.
Cc1ccc(NS(=O)(=O)c2ccc(NC(=O)c3cccs3)cc2)cc1C was read as PGE2 EP2 inh 7 and EP2 mod -72.
For Oc1ccc(-c2csc(-c3ccccc3)n2)c(O)c1 the results were PGE2 EP2 inh 48* and EP2 mod -142.
Screening Cc1oc(C)c(C(=O)O)c1C(=O)O returned NR2E3 ag-1 4, Furin inh -19, JMJD2C inh 8, PGE2 EP2 inh 1, EP2 mod -6 and NR2E3 ag-2 -7.
CCOC(=O)C(C)Sc1nc(-c2ccccc2)ccc1C#N (stereo unspecified) was read as PGE2 EP2 inh 6 and EP2 mod 62*.
Cn1cc(Br)c(C(=O)Nc2sc3c(c2C(N)=O)CCC3)n1 was read as NR2E3 ag-1 0, Furin inh -24, JMJD2C inh -3, PGE2 EP2 inh 40*, EP2 mod -26 and NR2E3 ag-2 -93.
`CCC(=O)N1CCc2cc(C(=O)CN3CCC(O)(c4ccc(F)cc4)CC3)ccc21` gave PGE2 EP2 inh 6 and EP2 mod -35.
`O=C(O)c1ccccc1CSc1nnc2c(n1)[nH]c1ccccc12` gave NR2E3 ag-1 8, Furin inh -13, JMJD2C inh 0, PGE2 EP2 inh 15, EP2 mod 61* and NR2E3 ag-2 -28.
`CC(C)(C)c1ccc(-c2n[nH]c(=S)n2Cc2ccccc2)cc1` gave NR2E3 ag-1 1, JMJD2C inh 42 and NR2E3 ag-2 4.
`Cc1ccc(NC(=O)c2cccs2)cc1NC(=O)c1cc2c(C)nn(-c3ccccc3)c2s1` gave PGE2 EP2 inh 13 and EP2 mod 70*.
For N#Cc1nc(-c2ccc(OCc3ccccc3)cc2)oc1NCCCn1ccnc1 the results were NR2E3 ag-1 -1, Furin inh -36, JMJD2C inh 2, PGE2 EP2 inh 40*, EP2 mod -57 and NR2E3 ag-2 -10.
CC1(C)CC(=O)C(/C=N/c2ccccn2)=C(O)C1 was read as NR2E3 ag-1 2, Furin inh 51*, JMJD2C inh -1, PGE2 EP2 inh 9, EP2 mod 16 and NR2E3 ag-2 15.
CC(=O)Nc1ccc(OCC[n+]2ccc(CCS(=O)(=O)[O-])cc2)cc1 was read as PGE2 EP2 inh 7 and EP2 mod -35.
Screening CCOc1ccc(NC(=O)C2CCN(C(=O)c3ccc(OC)cc3)CC2)cc1 returned PGE2 EP2 inh 10 and EP2 mod -8.
O=C(O)CCCn1cc(NC(=O)c2cc(F)c(F)cc2Cl)cn1 was read as NR2E3 ag-1 -2, Furin inh -8, JMJD2C inh -2, PGE2 EP2 inh 11, EP2 mod 61* and NR2E3 ag-2 -23.
O=C(CCN1C(=O)/C(=C/c2ccc3c(c2)OCO3)SC1=S)Nc1cccc(C(=O)O)c1 was read as NR2E3 ag-1 4, JMJD2C inh -12 and NR2E3 ag-2 8.

Screening results: PubChem, several laboratories
